Common to all, as to assay type: functional
Test [1] deals with Mus musculus. Put plainly: Anticonvulsant activity was measured by subcutaneous pentylenetetrazole test on mice at 0.25 hr at the dose of 100 mg/kg; number of animals protected/number of animals tested 2/2.
Test [2] has as its system Mus musculus. Briefly: Anticonvulsant activity was measured by subcutaneous maximal electroshock test on mice at 1 hr at the dose of 100 mg/kg; number of animals protected/number of animals tested 1/2.
Test [3] concerns Mus musculus. Put plainly: Anticonvulsant activity was measured by rotarod toxicity test on mice at 0.25 hr at the dose of 100 mg/kg; number of animals protected/number of animals tested 0/4.
For test [4], the system named is Mus musculus. Put plainly: Anticonvulsant activity was measured by subcutaneous pentylenetetrazole test on mice at 1 hr at the dose of 100 mg/kg; number of animals protected/number of animals tested 0/2.
Test [5] has as its system Mus musculus. Put plainly: Anticonvulsant activity was measured by maximal electroshock test on mice at 0.25 hr at the dose of 100 mg/kg; number of animals protected/number of animals tested 2/2.
For test [6], the species on record is Mus musculus. Put plainly: Protective index (TD50/ED50) value in MES test in mice.
Test [7] concerns Mus musculus. Briefly: Anticonvulsant activity was measured by subcutaneous pentylenetetrazole test on mice at 30 min at the dose of 300 mg/kg; number of animals protected/number of animals tested 1/1.
In test [8] the test system is Mus musculus. Briefly: Anticonvulsant activity was measured by rotarod toxicity test on mice at 1 hr at the dose of 100 mg/kg; number of animals protected/number of animals tested 0/4.
Test [9] deals with Mus musculus. Briefly: Time of peak effect of activity of compound was measured by both MES and sc Met test in mice. Summed up: (§1)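 Phase II quantification in mice after ip dosing. ED50 (scMet or MES) measured at the time of peak effect. TD50 (rotorod neurologic deficit) measured at the time of peak neurologic deficit. Medians and 95% confidence limits by the Litchfield-Wilcoxon method. Protective index = TD50/ED50. Time of peak effect determined in the MES or scMet test.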

Test [10] deals with Mus musculus. Put plainly: Anticonvulsant activity was measured by subcutaneous pentylenetetrazole test on mice at 4 hr at the dose of 300 mg/kg; number of animals protected/number of animals tested 0/1.
For test [11], the system named is Mus musculus. Put plainly: Time of peak effect of toxicity of compound was measured by both MES and sc Met test in mice. In short, it runs like this:
as §1

Test [12] concerns Mus musculus. Briefly: Anticonvulsant activity was measured by rotarod toxicity test on mice at 4 h at the dose of 300 mg/kg; number of animals protected/number of animals tested 0/2.
The subject of test [13] is Mus musculus. Briefly: Anticonvulsant activity was measured by rotarod toxicity test on mice at 30 min at the dose of 300 mg/kg; number of animals protected/number of animals tested 4/4.
The test system of test [14] is Mus musculus. Briefly: Anticonvulsant activity was measured by maximal electroshock test on mice at 30 min at the dose of 300 mg/kg; number of animals protected/number of animals tested 1/1.
The subject of test [15] is Mus musculus. Briefly: Anticonvulsant activity was measured by maximal electroshock test on mice at 4 h at the dose of 300 mg/kg; number of animals protected/number of animals tested 0/1.
Test [16] is filed under the species Mus musculus. Put plainly: Protective index (TD50/ED50) value in scMET test in mice. In short, it runs like this: as §1
For test [17], the system named is Mus musculus. Briefly: Anticonvulsant activity was measured by rotarod toxicity test on mice at 1 hr at the dose of 50 mg/kg; number of animals protected/number of animals tested, 0/4.
In test [18] the test system is Mus musculus. Briefly: Anticonvulsant activity was measured by subcutaneous pentylenetetrazole test on mice at 30 min at the dose of 300 mg/kg; number of animals protected/number of animals tested, 0/1.
For test [19], the system named is Mus musculus. Briefly: Anticonvulsant activity was measured by rotarod toxicity teston mice at 0.50 hr at the dose of 50 mg/kg; number of animals protected/number of animals tested, 0/4.
In test [20] the test system is Mus musculus. Put plainly: Anticonvulsant activity was measured by subcutaneous pentylenetetrazole test on mice at 30 min at the dose of 100 mg/kg; number of animals protected/number of animals tested, 0/1.
In test [21] the test system is Mus musculus. Briefly: Anticonvulsant activity was measured by rotarod toxicity test on mice at 30 min at the dose of 300 mg/kg; number of animals protected/number of animals tested, 4/4.
Test [22] concerns Mus musculus. Briefly: Anticonvulsant activity was measured by maximal electroshock test on mice at 0.25 hr at the dose of 50 mg/kg; number of animals protected/number of animals tested, 0/4.
Test [23] relates to Mus musculus. Put plainly: Anticonvulsant activity was measured by maximal electroshock test on mice at 1 hr at the dose of 50 mg/kg; number of animals protected/number of animals tested, 0/4.
The subject of test [24] is Mus musculus. Briefly: Anticonvulsant activity was measured by subcutaneous pentylenetetrazole test on mice at 4 h at the dose of 300 mg/kg; number of animals protected/number of animals tested, 0/1.
For test [25], the system named is Mus musculus. Put plainly: Anticonvulsant activity was measured by rotarod toxicity test on mice at 30 min at the dose of 100 mg/kg; number of animals protected/number of animals tested, 0/8.
Test [26] relates to Mus musculus. Briefly: Anticonvulsant activity was measured by subcutaneous pentylenetetrazole test on mice at 4 hr at the dose of 100 mg/kg; number of animals protected/number of animals tested, 0/1.
For test [27], the system named is Mus musculus. Put plainly: Anticonvulsant activity was measured by maximal electroshock test on mice at 4 hr at the dose of 300 mg/kg; number of animals protected/number of animals tested, 0/1.
Test [28] concerns Mus musculus. Briefly: Anticonvulsant activity was measured by rotarod toxicity test on mice at 2 hr at the dose of 50 mg/kg; number of animals protected/number of animals tested, 0/4.
For test [29], the system named is Mus musculus. Briefly: Anticonvulsant activity was measured by maximal electroshock test on mice at 30 min at the dose of 300 mg/kg; number of animals protected/number of animals tested, 1/1.
Test [30] relates to Mus musculus. Put plainly: Anticonvulsant activity was measured by maximal electroshock test on mice at 2 hr at the dose of 50 mg/kg; number of animals protected/number of animals tested, 1/4.
Test [31] concerns Mus musculus. Briefly: Anticonvulsant activity was measured by rotarod toxicity test on mice at 4 hr at the dose of 50 mg/kg; number of animals protected/number of animals tested, 0/4.
The subject of test [32] is Mus musculus. Put plainly: Anticonvulsant activity was measured by rotarod toxicity test on mice at 4 hr at the dose of 100 mg/kg; number of animals protected/number of animals tested, 0/4.
For test [33], the system named is Mus musculus. Put plainly: Anticonvulsant activity was measured by rotarod toxicity test on mice at 4 hr at the dose of 300 mg/kg; number of animals protected/number of animals tested, 0/2.
Test [34] has as its system Mus musculus. Briefly: Anticonvulsant activity was measured by maximal electroshock test on mice at 4 hr at the dose of 50 mg/kg; number of animals protected/number of animals tested, 0/4.
Test [35] relates to Mus musculus. Put plainly: Anticonvulsant activity was measured by maximal electroshock test on mice at 050 hr at the dose of 50 mg/kg; number of animals protected/number of animals tested, 0/4.
For test [36], the system named is Mus musculus. Put plainly: Anticonvulsant activity was measured by rotarod toxicity teston mice at 0.25 hr at the dose of 50 mg/kg; number of animals protected/number of animals tested, 0/4.
The subject of test [37] is Mus musculus. Briefly: Anticonvulsant activity was measured by maximal electroshock test on mice at 30 min at the dose of 100 mg/kg; number of animals protected/number of animals tested, 0/3.
Test [38] concerns Mus musculus. Briefly: Anticonvulsant activity was measured by maximal electroshock test on mice at 4 hr at the dose of 100 mg/kg; number of animals protected/number of animals tested, 0/3.
In test [39] the test system is Mus musculus. Briefly: Effective dose was measured in mouse by maximal electroshock method by ip administration. Summed up: as §1
The next test relates to Rattus norvegicus. Briefly: Effective dose was measured in rat by maximal electroshock method by ip administration.

For `O=C1CC2(CCCC2)C(=O)N1OCc1ccccc1Br`, the Ratio in the test on Mus musculus [1] is 2; with Mus musculus [2], 1; with Mus musculus [3], 0; in the test with Mus musculus [4], 0; with Mus musculus [5] it was 2; with Mus musculus [7] it was 1. Moreover, the Ratio turned out to be 0 with Mus musculus [8]; 0 with Mus musculus [10]; 0 in the test on Mus musculus [12]; 4 with Mus musculus [13]; 1 with Mus musculus [14]; 0 in the test with Mus musculus [15]. The results for the PI in the test filed under Mus musculus [6] and in the test listed under Mus musculus [16] were 2.3 and 1.7, respectively. Also, the TPE with Mus musculus [9] and in the test on Mus musculus [11] was 0.25 throughout.
For the compound `O=C1CC2(CCCC2)C(=O)N1OCc1ccccc1Cl`, the Ratio is on record as 0 in the test with Mus musculus [17]; 0 with Mus musculus [18]; 0 in the test with Mus musculus [19]; 0 with Mus musculus [20]; 4 in the test on Mus musculus [21]; 0 in the test on Mus musculus [22]. The Ratio in the test with Mus musculus [23], in the test on Mus musculus [24], in the test on Mus musculus [25], with Mus musculus [26], with Mus musculus [27] and with Mus musculus [28] was 0 in each case. Also, the Ratio amounted to 1 with Mus musculus [29]; 1 in the test with Mus musculus [30]; 0 in the test on Mus musculus [31]; 0 in the test with Mus musculus [32]; 0 in the test on Mus musculus [33]; 0 in the test with Mus musculus [34]. For the same compound, the Ratio with Mus musculus [35], in the test with Mus musculus [36], in the test with Mus musculus [37] and in the test on Mus musculus [38] was 0 each time.
Compound `NC(=O)N1c2ccccc2C=Cc2ccccc21` [CARBAMAZEPINE] gave an ED50 in the test with Mus musculus [39] of 8.8 mg/kg. Also, the TPE in the test on Mus musculus [9] and with Mus musculus [11] was 0.25 throughout.
Compound `CCC1(C)CC(=O)NC1=O` (centres undefined) [ETHOSUXIMIDE] registered a median effective dose (ED50) in the test with Rattus norvegicus of more than 1000 mg/kg. Besides, the values for the TPE in the test with Mus musculus [9] and in the test on Mus musculus [11] were 0.5 toxicity and 0.5, respectively.

For the origin of these results see ChEMBL document CHEMBL1126893, “Synthesis and CLOGP correlation of imidooxy anticonvulsants” (J Med Chem, 1993).
